Results taken from ChEMBL document CHEMBL1649361, “Pyridone and tetramic acid alkaloids from the spider pathogenic fungus Torrubiella sp. BCC 2165” (J Nat Prod, 2010).
pIC50: −log10 of the molar value. Active and inactive are the calls of the source. The rule behind the calls is not given here.

Assays:
KB [1] = assay: Cytotoxicity against human KB cells by resazurin microplate assay; format: functional, cell-based
Outline: (§1)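 Resazurin microplate assay on human cancer lines: KB (oral epidermoid carcinoma), MCF-7 (breast cancer) and NCI-H187 (small-cell lung cancer). IC50 values were read from the assay, with doxorubicin hydrochloride as the reference standard.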

NCI-H187 = assay: Cytotoxicity against human NCI-H187 cells by resazurin microplate assay; format: functional, cell-based; outline: as §1
MCF7 [2] = assay: Cytotoxicity against human MCF7 cells by resazurin microplate assay; format: functional, cell-based; outline: as §1
Plasmodium falciparum = assay: Antimalarial activity against multidrug-resistant Plasmodium falciparum K1 by microculture radioisotope technique; format: functional, organism-based
[3] = system: Mycobacterium tuberculosis; assay: Antimycobacterial activity against Mycobacterium tuberculosis H37Ra by GFPMA assay; format: functional, organism-based
Vero = assay: Cytotoxicity against african freen monkey Vero cells by green fluorescent protein microplate assay; conditions: Chlorocebus sabaeus
MCF7 [4] = assay: Cytotoxicity against human MCF7 cells at 50 ug/ml by resazurin microplate assay; format: functional, cell-based
Outline: (§2)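 Single-concentration test at 50 µg/mL (119 µM) by resazurin microplate assay on human KB (oral epidermoid carcinoma) or MCF-7 (breast cancer) cells, with doxorubicin hydrochloride as the reference standard.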

KB [5] = assay: Cytotoxicity against human KB cells at 50 ug/ml by resazurin microplate assay; format: functional, cell-based; outline: as §2

| SMILES | Activity (NCI-H187) | Activity (MCF7 [2]) | pIC50 (Plasmodium falciparum) | pIC50 (KB [1]) | pIC50 (NCI-H187) | further results |
| --- | --- | --- | --- | --- | --- | --- |
| CCC(/C=C/C=C/C=C/C(=O)c1c(O)c([C@]2(O)CC[C@@H](O)CC2)c[nH]c1=O)CO (stereo not given in full) | inactive | inactive | – | – | – | Activity (KB [1]): inactive |
| C[C@H]1[C@@H](O)O[C@@H]2O[C@@]3(C)CC[C@H]4[C@H](C)CC[C@@H]1[C@@]24OO3 [ARTENIMOL] | – | – | 8.40 | – | – | – |
| COc1cccc2c1C(=O)c1c(O)c3c(c(O)c1C2=O)C[C@@](O)(C(=O)CO)C[C@@H]3O[C@H]1C[C@H](N)[C@H](O)[C@H](C)O1 [DOXORUBICIN] | – | – | – | 6.43 | 7.01 | – |
| CCC(/C=C/C=C/C=C/C(=O)c1c(O)c([C@]2(O)CC[C@@H](O)CC2)cn(O)c1=O)CO (stereo not given in full) [TORRUBIELLONE A] | – | – | 5.09 | – | 4.16 | Activity [3]: inactive; pIC50 (Vero): 4.06; Activity (MCF7 [4]): inactive; Activity (KB [5]): inactive |
| CCC(/C=C/C=C/C=C/C(O)=C1\C(=O)NC(Cc2ccc(O)cc2)C1=O)CO (stereo not given) [TORRUBIELLONE D] | inactive | inactive | – | 4.36 | – | – |
